# Rows were chosen to be rich in hits. Some 4.3% of all compounds tested hit in one or more screens of this group.
# SR-BI DiI-HDL act = enhances SR-BI lipid uptake from DiI-HDL; CHO ldlA[mSR-BI] cells, DiI-HDL uptake fluorescence, 3 h; 100 = double the neutral-control signal; activation, % at 12.5 µM; 320,000 compounds, 0.096% hits; AID 504775;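 active means mean replicate activation of at least 60% and every replicate at or above 60%; inconclusive means mean or all-replicate condition met, but not both; inactive means mean below 60% and not all replicates reaching 60%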;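 further: 0% = median plate neutral-control signal and 100% = twice that signal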
#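 Material – SR-BI-overexpressing, LDLR-lacking CHO cells · Medium – BSA-supplemented, HEPES-buffered Ham's F12, pH 7.4 · Doses – single concentration · Times – compound with DiI-HDL co-incubation, 3 h at 37 °C · Measured by – bottom-read fluorescence, 550/595 nm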
# SMARCA2 act = activators of SMARCA2 function; MG213 cells, MMTV-luciferase reporter, dexamethasone, overnight; activation, % at 9.1 µM; 370,000 compounds, 1% hits; in the data active means activation above about 7.8%;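 further: 0% = vehicle wells and 100% = reference activator wells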
# CR mimetic SO = lowers age-related superoxide in aged yeast cells | S. cerevisiae aged cells, superoxide DHE fluorescence; active compounds read low | superoxide response (% of plate mean), % at 10 µM | 330,000 compounds, 0.18% hits;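 active means superoxide response under a set limit, about three screen SD below normal, cut at about 65% in these data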;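 further: yeast aged for seven days with compound at 30 °C before DHE staining; 100% = average MFI of all compound-treated wells on the plate with controls excluded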
# AHR activator = activators of human aryl hydrocarbon receptor; P35869; AHR-responsive luciferase reporter cells, luminescence; activation, % at 5 µM; 320,000 compounds, 2.5% hits; in the data active means activation above about 47%;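 further: 0% = vehicle wells and 100% = reference agonist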
# Hep lipid drop = modulators of hepatic lipid droplet formation | AML12 mouse hepatocytes, oleate lipid droplets, BODIPY imaging | 240,000 compounds, 0.4% hits | inhibition, % at 6.5 µM | AID 1656;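 active means lipid droplet intensity inhibited by at least 50%, with more than 500 cells counted; inconclusive means wells with under 300 cells, treated as cytotoxic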
#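 Test system: AML12 mouse liver cells; schedule: overnight exposure; technique: high-content imaging of BODIPY-stained droplets and DAPI nuclei; read-out: % inhibition of corrected integrated BODIPY droplet signal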
# SR-BI HDL uptake = mouse SR-BI HDL lipid transfer inhibition; Q61009; ldlA[mSR-BI] CHO cells, DiI-HDL uptake fluorescence, 3 h; inhibition, % at 12.5 µM; 320,000 compounds, 0.96% hits;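 active means mean replicate inhibition of at least 70% and a set share of replicates each scoring 70 or more; inconclusive means meets just one of the two criteria; inactive means fails both criteria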;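 further: 0% = median of neutral control wells and 100% = median of positive control wells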
# DiI quencher = counter-screen for SR-BI lipid transfer inhibitors: DiI fluorescence quenchers; shares compounds with SR-BI HDL uptake; cell-free DiI-HDL fluorescence quenching, 30 min; AC50, µM (top dose mostly 35 µM), inactives show at the highest dose activity change, negative = quenching; 470 compounds, 20% hits; AID 540326;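 active means quenching, a falling signal, with AC50 below a set limit tied to the top valid dose, actives reach about 32 µM in these data; inconclusive means no clear call, values can overlap the other calls; inactive means rising signal, and the rest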
# SMARCA2 act conf = SMARCA2 activation, confirmation screen. shares compounds with SMARCA2 act. MG213 cells, MMTV-luciferase with dexamethasone, luminescence, overnight; MG213 cells expressing E1A, Rb sequestered; DMSO wells 0%, reference activator 100%. activation, % at 9.1 µM. 3,500 compounds, 30% hits. AID 652260;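 active means activation above its plate's cutoff, the mean activation of tested wells plus 3 SD, cut at about 7.9% in these data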
# GAL4-VP16 Luc = counter-screen for SMARCA2 activators: GAL4-VP16 luciferase reporter activation | activation, % at 9.1 µM | shares compounds with SMARCA2 act | 3,500 compounds, 41% hits | AID 686939 | HEK293 GAL4-VP16 pG5luc reporter, luciferase luminescence; scaled: DMSO wells 0%, SAHA wells 100%;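 active means activation above the solvent-only control well mean plus 3 SD, averaged across control plates, cut at about 5.2% in these data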
# Starred values were filed as active, the others as inactive; u = inconclusive; x = no result shown.
SMILES,SR-BI DiI-HDL act,SMARCA2 act,CR mimetic SO,AHR activator,Hep lipid drop,SR-BI HDL uptake,DiI quencher,others
COc1cc(-c2nnn(Cc3ccccc3C)n2)cc(OC)c1OC,-101,-1,102,2,-5,101*,2%,
O=C(NC1CCCC1)C(c1c[nH]c2ccccc12)N(C(=O)Cn1nnc(-c2ccc(Cl)cc2)n1)c1ccccc1 (stereo unspecified),6,0,84,-1,x,-6,-1%,
CN(C)c1ccc(/C=C2\Oc3ccc(C#Cc4cccc(N)c4)cc3C2=O)cc1,-70,x,84,11,x,u,-14%,
CSc1ncccc1C(=O)Nc1ncc(C)s1,-11,0,111,43,10,11,x,
COc1cc(/C=C\C(=O)NCc2ccc3c(c2)cc(C)n3C)cc(OC)c1OC,-78,-3,106,3,-16,78*,-4%,
Cc1ccccc1NC(=O)N(CCc1nc2ccccc2[nH]1)Cc1ccccc1,-96,1,103,2,-25,96*,6%,
CC1=NOC(=O)/C1=C\c1ccc(-c2cccc(Cl)c2)o1,-32,x,91,6,x,32,x,
COc1ccc(CNc2c(C(=O)O)cnc3c2cnn3C)cc1,13,1,101,3,13,-13,x,
O=C(CN(C(=O)Cn1nnc(-c2ccc(F)cc2)n1)C1CCCC1)NC1CCCC1,-94,-3,117,-1,x,94*,-2%,
COc1cc(OC)nc(NC(=O)NS(=O)(=O)c2ccccc2Cl)n1,x,1,96,-3,18,x,x,
COc1ccc(-c2cn3cccnc3n2)cc1Br,-15,2,96,3,-3,15,x,
Cc1cc(NS(=O)(=O)c2ccc(NC(=O)CSc3nnc(-c4ccc(Cl)cc4)n3Cc3ccco3)cc2)nc(C)n1,x,9.5*,x,x,x,x,x,SMARCA2 act conf=-3;GAL4-VP16 Luc=-1
CCCn1c(=O)[nH]c(=O)c2c1nc(-c1ccc(OC(F)(F)C(F)C(F)(F)F)cc1)n2CCOC (stereo unspecified),-75,-2,105,4,1,75*,-1%,
CC(C)CN(C(=O)COC(=O)C12CC3CC(CC(O)(C3)C1)C2)C1CCS(=O)(=O)C1 (stereo unspecified),-9,-2,103,0,x,9,-6%,
COc1cc2ncnc(NCc3ccc(C)cc3)c2cc1OC,-4,-1,96,14,45,4,x,
Cc1cccc(N2CCN(C(=O)CN3C(=O)NC4(CCCCCC4)C3=O)CC2)c1C,-73,-2,x,x,x,73*,-3%,
COc1ccccc1CNC(=O)C1CCC(CNC(=O)[C@@H]2Cc3ccccc3CN2)CC1 (stereo partly specified),-77,-2,101,3,-42,77*,-5%,
Cc1cc(/C=N/NC(=O)c2cccs2)c(C)n1-c1ccccc1,-20,-4,93,2,0,20,x,
COc1ccc(NC(=O)CN2CCN(c3ccc(F)cc3)CC2)cc1Cl,-17,-1,115,0,x,17,x,
Cc1ccc(-c2nn(-c3ccccc3)cc2/C=C/C(=O)OCC(=O)NC2CC2)o1,-72,-3,108,6,0,72*,11%,
Cc1ccsc1-c1nc(-c2ccccc2)c(-c2ccccc2)[nH]1,-71,-1,82,28,x,71*,32µM*,

# Bioassay records (PubChem BioAssay)
